The term IC50 denotes the concentration at which inhibition is half-maximal.

Data set [1] relates to mice. To be noted: cited from earlier work.
Data set [2] has as its system cancerous cells compared to the non-cancerous MCs. To be noted: ref Khoury et al. (2022); cited from earlier work.
The test system of data set [3] is HaCaT-II-4 cells. The experiment in a line: Cytotoxicity, WST-1 cell viability assay. The data set is classed as cell-based, human. To be noted: read-out: IC50 against HaCaT-II-4 cells, 72 h post-treatment. Summed up: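 HaCaT-II-4 cells (passage 15) in DMEM with 10% FBS and 1% penicillin-streptomycin were seeded at 10,000 cells/100 μL per well. They were exposed for 72 h to 3-fold serial dilutions, 0.023–150 μM. Medium was replaced with fresh DMEM plus WST-1 for 4 h at 37 °C, and absorbance was read at 450 nm for viability. Three independent trials, each in triplicate; mean ± SEM.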
For orientation: Tetrazolium assays rely on reduction of a dye to a coloured formazan, in cell work by metabolically active cells.

The subject of data set [4] is HaCaT-II-4 cells. Put plainly: Cell death analysis by flow cytometry. The data set is classed as cell-based, human. To be noted: 3 μM. Summed up:
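HaCaT-II-4 cells plated at 10^5 cells/ml in 6-well plates, adhered overnight, then exposed to 3 μM test compound for 48 or 72 h at 37 °C, 5% CO2, with a positive control. Harvested cells resuspended in Guava Nexin reagent (Annexin V-PE/7-AAD), 10 min in the dark. Flow cytometry on FL1-H vs FL2-H gave % early apoptosis, late apoptosis and necrosis. Three independent experiments in triplicate; mean ± SEM.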
For orientation: A flow cytometer gives signals particle by particle.

The test system of data set [5] is HaCaT-II-4 cells. The experiment in a line: Quantification of cellular uptake by ICP-MS. Type of data set: cell-based, human. To be noted: 3 μM, maximum at 24 h.
Data set [6] deals with HaCaT-II-4 cells. The experiment in a line: Cellular fractionation / intracellular distribution by ICP-MS. The data set is classed as cell-based, human. To be noted: 3 μM, 24 h. Summed up: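 HaCaT-II-4 cells adhered overnight at 37 °C, 5% CO2, then treated with 3 μM for 24 h. Washed thrice in cold PBS, trypsinised, pelleted (350 g, 5 min, 4 °C) and washed in PBS. Kit buffers gave the cytoplasmic fraction (on ice 5 min, 500 g), the membrane/organelle fraction (on ice 5 min, 8000 g) and a nuclear/cytoskeletal pellet. Results are % platinum per fraction; three independent experiments in triplicate, mean ± SEM.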

Data set [7] deals with BALB/c mice. Put plainly: Preliminary cisplatin treatment in BALB/c mice. Type of data set: in vivo. To be noted: 5 mg/kg dose, after few weeks of treatment, preliminary data.
The subject of data set [8] is DMBA/TPA-induced skin tumors in BALB/c mice. Put plainly: DMBA/TPA induced skin carcinogenesis mouse model. To be noted: IP weekly; P-PENT 5 and 15 mg/kg, P-HEX 5, 15, 25 mg/kg, cisplatin 2.5 mg/kg. Type of data set: in vivo.
[9] abbreviates: of body weight in mice, ref O'Dwyer et al., 1985, Korst et al., 1997.

Where two headings read alike, the source gives them in different places.

Turning to `N.N.O=C([O-])C1(C(=O)[O-])CCC1.[Pt+2]` [Carboplatin], the MTD as platinum in data set [1] (setting [9]) is given as 31.53 mg Pt/Kg.

Consider `O=C1[O][Pt]2([NH][C@@H]3CCCC[C@H]3[NH]2)[O]C1=O` [Oxaliplatin], for which the MTD as platinum in data set [1] (setting [9]) was 9.82 mg Pt/Kg.

As for `COc1ccnc2c1ccc1c(OC)ccnc12.NC1CCCCC1N.O=[N+]([O-])[O-].O=[N+]([O-])[O-].[OH-].[OH-].[Pt+4]` [47OMESS(IV)], the “greater selectivity toward the cancerous cells compared to the non-cancerous MCs” value in data set [2] is given as 17–22 fold.

In the case of `N.N.[Cl][Pt][Cl]` [Cisplatin], in data set [3], the IC50 worked out at 6.7 ± 0.76 µM. Besides, the necrosis result in data set [4] (48 or 72 h) is given as “No evidence of significant necrosis”. In addition, the “early and late apoptosis compared to the negative control” value in data set [4] (48 h and 72 h) is “significant (p < 0.0001) increase in both early and late apoptosis”. Further, the maximum cellular uptake in data set [5] was determined as 380 nmol/10^6 cells. In data set [6], the “accumulation in cytoplasmic fraction (CF)” value came to 38%; the “accumulation in membrane and organelle (MO) fraction” value is 47%; the “accumulation in nuclear and cytoskeletal (NC) fraction” value amounted to 15%. Besides, in data set [7], the mortality result is “causes significant mortality”. Also, the MTD as platinum in data set [1] (BALB/c mice, ref Aston et al. (2017)) is on record as 3.9 mg Pt/Kg. Further, the “week from which tumor volume was significantly decreased compared to control” value in data set [8] amounted to 4 week.
